Tested on: Mycobacterium tuberculosis variant bovis BCG
Assay: Antimicrobial activity against Mycobacterium bovis BCG TMC1011 Pasteur ATCC 35734 after 24 to 48 hrs
Type: functional
Outline: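 Streaked from frozen glycerol stock onto nutrient agar (1.5% agar), 37 °C, 24 h. Single colonies were grown in nutrient broth to OD600 1.0 and diluted to OD600 0.003. Cells were exposed to compound at varying concentrations from DMSO stocks (1% DMSO). Growth was read at 600 nm at 24 and 48 h, with 690 nm background subtracted and normalised to DMSO controls.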

Structure (SMILES)	MIC99
O=CNCCCC[C@H](NC(=O)[C@H]1COC(c2ccccc2O)=N1)C(=O)O	> 100 µM
O=CNCCCC[C@@H](NC(=O)[C@H]1COC(c2ccccc2O)=N1)C(=O)O	> 100 µM
O=CNCCCC[C@H](NC(=O)[C@@H]1COC(c2ccccc2O)=N1)C(=O)O	> 100 µM
O=CNCCCC[C@@H](NC(=O)[C@@H]1COC(c2ccccc2O)=N1)C(=O)O	> 100 µM

From ChEMBL document CHEMBL2062518, “Total synthesis and biological evaluation of transvalencin Z” (J Nat Prod, 2012)
